Experimental findings from ChEMBL document CHEMBL1146022, “Replacement of the metabolically labile methyl esters in the alkenyldiarylmethane series of non-nucleoside reverse transcriptase inhibitors with isoxazolone, isoxazole, oxazolone, or cyano substituents” (J Med Chem, 2006) are described below.

Data set [1] deals with Human immunodeficiency virus type 1 reverse transcriptase (Human immunodeficiency virus 1, UniProt Q72547). As to the kind of experiment: Inhibition of recombinant HIV1 reverse transcriptase measured as inhibition of incorporation of [32P]GTP in rCDG primer. It is filed as functional. The method, boiled down:
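Purified recombinant HIV-1 RT p66/p51 heterodimer. Polymerase activity followed as [32P]GTP incorporation on poly(rC)/oligo(dG) homopolymer template-primer. IC50 taken from inhibition of incorporation.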

Data set [2] deals with Human immunodeficiency virus 1. Kind of data set: Antiviral activity against HIV1 RF in CEM-SS cells by MTS cytoprotection assay. Format: functional, organism-based. The note with it: Human immunodeficiency virus 1, RF. The method, boiled down:
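CEM-SS cells infected with HIV-1 RF; cytoprotection against viral cytopathic effect read by MTS assay. EC50 taken as the concentration giving 50% inhibition of cytopathicity.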
A general note: Formazan colour is commonly taken as a measure of viable cells.

Another data set concerns CEM-SS. As to the kind of experiment: Cytotoxicity against mock-infected CEM-SS cells. It is filed as functional. As to conditions: Homo sapiens.
Data set [3] in a line: Half life in rat plasma. Format: ADME. The method, boiled down: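 In vitro hydrolytic stability in rat plasma, with 1,1-diphenylethylene or benzophenone as internal standard. Half-life reported in minutes with SD.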
The test system of data set [4] is Human immunodeficiency virus 1. Kind of data set: Antiviral activity against HIV1 3B in MT4 cells by MTT assay. It is filed as functional, organism-based. The note with it: Human immunodeficiency virus 1, 3B. The method, boiled down:
(§1)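 MT-4 cells infected with HIV-1 IIIB or HIV-2 ROD; protection from virus-induced cytopathicity read by MTT assay. EC50 taken as the concentration giving 50% inhibition of cytopathicity.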

For data set [5], the system named is Human immunodeficiency virus 2. As to the kind of experiment: Antiviral activity against HIV2 ROD in MT4 cells by MTT assay. Format: functional, organism-based. The note with it: Human immunodeficiency virus 2, ROD. The method, boiled down: as §1
Another data set has as its system MT4. Kind of data set: Cytotoxicity against mock-infected MT4 cells. Format: functional. As to conditions: Homo sapiens.

A word on the IC50: it is the point on the concentration scale where inhibition reaches its midpoint. The EC50 is the midpoint of the concentration-response curve. In general, CC50 refers to the concentration at which the toxic effect on the cells reaches its halfway point. A high value points to better tolerance by the cells. In the case of `COC(=O)CCCC=C(c1cccc(C#N)c1)c1cc(C)c2on(C)c(=O)c2c1`, the IC50 in data set [1] came out at 49.6 µM. The compound further came in with an EC50 in data set [2] greater than 100 µM. This compound registered a CC50 with CEM-SS of 14 µM.
As usually defined, the half-life is the time needed for the level to fall by half in the phase considered. Lower therefore signals rapid decline. Regarding `COC(=O)c1cc(/C(=C\CCN2CCOC2=O)c2cc(C)c3on(C)c(=O)c3c2)cc(C)c1OC`, the IC50 in data set [1] came out at 9.86 µM. The EC50 in data set [2] was 2.7 µM. In the data set with CEM-SS, this compound gave a CC50 of 16.3 µM. Besides, the half-life in data set [3] is 22.1 min.
With `COC(=O)CCC/C=C(/c1cc(C)c2on(C)c(=O)c2c1)c1cc(C)c2oc(=O)n(C)c2c1`, the 50% inhibitory concentration (IC50) in data set [1] was 49.2 µM. Moreover, the 50% effective concentration (EC50) is 1.79 µM in data set [2], 4.49 µM in data set [4] and greater than 36.5 µM in data set [5]. Besides, the CC50 in the data set on MT4 is 36.5 µM; in the data set on CEM-SS, 11.1 µM. This compound also had a half-life in data set [3] of 0.46 min.
Consider `COC(=O)CCC/C=C(/c1ccc(C#N)cc1)c1cc(C)c2oc(=O)n(C)c2c1`, for which, in data set [1], the IC50 is 1.2 µM. The EC50 in data set [2] was 0.59 µM; in data set [4], 1.49 µM; in data set [5], greater than 51 µM. The CC50 in the data set on MT4 was 51 µM; in the data set on CEM-SS it was 21.9 µM.
For the compound `COC(=O)CCC/C=C(/c1cccc(C#N)c1)c1cc(C)c2oc(=O)n(C)c2c1`, the IC50 in data set [1] is 2.8 µM. In data set [2], the EC50 stood at 1.73 µM. For the same compound, in the data set with CEM-SS, it took 11.5 µM to reach half-maximal cytotoxicity (CC50).
Take `COC(=O)CCC/C=C(\c1cccc(C#N)c1)c1cc(C)c(OC)c(C(=O)OC)c1`: the concentration for half-maximal inhibition (IC50) in data set [1] worked out at 0.54 µM. For the same compound, the EC50 in data set [2] was 0.46 µM; in data set [4] it was 0.47 µM; in data set [5], greater than 10.6 µM. Moreover, the half-maximal cytotoxic concentration (CC50) with MT4 stood at 10.6 µM; in the data set on CEM-SS, 10.9 µM. Besides, the half-life in data set [3] amounted to 1.32 min.
Turning to `COc1noc2c(C)cc(/C(=C\CCN3CCOC3=O)c3cc(C)c4on(C)c(=O)c4c3)cc12`, the IC50 in data set [1] worked out at 7.6 µM. In addition, the concentration for a half-maximal effect (EC50) was greater than 9.91 µM in data set [2], greater than 1.12 µM in data set [4] and greater than 1.12 µM in data set [5]. In addition, the CC50 in the data set with MT4 stood at 1.12 µM; in the data set on CEM-SS, 1.54 µM. The compound also registered a half-life in data set [3] greater than 1440 min.
As to `COC(=O)CCC/C=C(\c1cc(C)c(OC)c(C(=O)OC)c1)c1cc(C)c2on(C)c(=O)c2c1`, the half-inhibitory concentration (IC50) in data set [1] was found to be 2 µM. Also, the EC50 in data set [2] was 1.1 µM; in data set [4], 3.1 µM; in data set [5], greater than 27.1 µM. The results for the CC50 with MT4 and with CEM-SS were 27.1 µM and greater than 5 µM, respectively. Further, the half-life in data set [3] is 1.85 min.
Turning to `COC(=O)CCC/C=C(/c1cc(C)c(OC)c(C(=O)OC)c1)c1cc(C)c2oc(=O)n(C)c2c1`, in data set [1], the IC50 amounted to 0.02 µM. Moreover, the EC50 amounted to 0.03 µM in data set [2] and 0.09 µM in data set [4].
Consider `COC(=O)CCCC=C(c1cccc(C#N)c1)c1cc(C)c2oc(=O)n(C)c2c1`, for which the IC50 in data set [1] was 26.4 µM. The 50% effective concentration (EC50) is greater than 100 µM in data set [2], greater than 54.2 µM in data set [4] and greater than 54.2 µM in data set [5]. Further, the results for the half-maximal cytotoxic concentration (CC50) in the data set with MT4 and in the data set with CEM-SS were 54.2 µM and 12.9 µM, respectively. In data set [3], this compound registered a half-life of 1.18 min.
